# Source: PubChem BioAssay (The Scripps Research Institute Molecular Screening Center)
# M5 ag: CHRM5 agonism in calcium assay; P08912; CHO-K1 hM5 cells, Fluo-8 calcium fluorescence; 0% DMSO wells, 100% maximal acetylcholine response; activation, % at 3 µM; 0.19% of 360,000 active; AID 624037;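 active = activation above the run's mean over test compounds plus 3 SD, cut at about 23% in these data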;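 also: signal is peak over basal fluorescence ratio across the kinetic read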
# M1 ag: human M1 muscarinic receptor agonism; P11229; CHO-K1 hM1, Fluo-8 calcium fluorescence, agonist mode; 0% DMSO, 100% acetylcholine EC100; activation, % at 3 µM; 0.33% of 360,000 active;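 active = activation above the run's mean compound activation plus 3 SD, cut at about 16% in these data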;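 also: peak over basal fluorescence ratio within a 140 s kinetic read after compound addition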
# Target sequence (P11229 whole entry, looked up): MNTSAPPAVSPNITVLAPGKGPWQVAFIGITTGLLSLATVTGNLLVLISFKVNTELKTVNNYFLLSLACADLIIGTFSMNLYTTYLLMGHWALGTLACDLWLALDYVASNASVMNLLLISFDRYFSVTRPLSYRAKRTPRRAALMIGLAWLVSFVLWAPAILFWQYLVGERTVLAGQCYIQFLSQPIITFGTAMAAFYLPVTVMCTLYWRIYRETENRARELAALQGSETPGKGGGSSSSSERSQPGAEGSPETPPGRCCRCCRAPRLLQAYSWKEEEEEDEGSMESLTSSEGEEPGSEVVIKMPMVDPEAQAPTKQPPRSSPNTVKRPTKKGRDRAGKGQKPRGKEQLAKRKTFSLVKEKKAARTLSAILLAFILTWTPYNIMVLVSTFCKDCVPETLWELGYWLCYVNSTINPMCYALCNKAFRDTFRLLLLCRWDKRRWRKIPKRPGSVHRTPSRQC
# CHRM1 PAM: human CHRM1 positive allosteric modulation; CHO-K1 hM1, Fluo-8 calcium fluorescence, ACh EC20; 0% = ACh EC20, 100% = maximal ACh; 0.088% of 360,000 active; activation, % at 3 µM; in the data active = activation above about 19%, passing the limit was not always enough
# CHRM5 PAM: CHRM5 positive allosteric modulation. P08912. CHO-K1 hM5, Fluo-8 calcium, ACh EC20 PAM; 0% = ACh EC20, 100% = ACh EC100. activation, % at 3 µM. 0.3% of 360,000 active. AID 624038;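 active = activation above the run cutoff, the mean activation of all test compounds plus 3 SD, cut at about 18% in these data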
#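 Probe or stimulus: acetylcholine, EC20 level; Assay system: human M5 receptor in CHO-K1 cells; Schedule: compound preincubation 140 s before EC20 acetylcholine addition; Technique: intracellular calcium via Fluo-8 fluorescence; Dosing: single-point, 3 µM nominal; Read-out basis: percent activation from peak-over-basal fluorescence ratio, scaled EC20-to-EC100 acetylcholine; Repeats: one well per compound, no replicates.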
# M5 antag: CHRM5 antagonism in calcium assay | CHO-hM5 cells, Fluo-8 calcium fluorescence, ACh EC80 | 0.59% of 360,000 active | AID 624040 | inhibition, % at 3 µM | P08912;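 active = inhibition above a per-plate cutoff, the mean of that plate's test compounds plus 3 SD, cut at about 27% in these data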;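 also: 0% = acetylcholine EC80 with DMSO and 100% = DMSO without agonist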
# CHRM1 antagonist: antagonists of human M1 muscarinic receptor | P11229 | 1.3% of 360,000 active | AID 588852 | inhibition, % at 3 µM | CHO-K1 hM1, Fluo-8 calcium fluorescence, ACh EC80 antagonist;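 active = percent inhibition above its own plate's cutoff, namely the mean of that plate's compound wells plus 3 SD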;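 also: peak over basal fluorescence ratio during 140 s after agonist addition; 0% = ACh EC80 plus DMSO and 100% = DMSO alone without agonist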
# The depositor's hits bear a star; nt = not tested or not shown; ! = not confirmed by another sample. Only some compounds are listed: those with a hit (about 2.1% of all), similar ones and a draw of the others.
SMILES,M5 ag,M1 ag,CHRM1 PAM,CHRM5 PAM,M5 antag,CHRM1 antagonist
Cc1ccc(OCCCCn2ccnc2C)c(C)c1,-12,-7,-8,-17,7,10
CCOC(=O)c1c(NC(=S)NC(C)=O)sc(C)c1C,-4,-7,8,18*,-6,-11
Cc1cc(C)c(C)c(S(=O)(=O)N[C@@H](C)C(=O)OCC(N)=O)c1C,2,0,17,6,0,-18
CC1Sc2ccc(S(=O)(=O)N3CCC(C(=O)NCCc4ccccc4)CC3)cc2NC1=O (configuration not stated),0,0,-4,-4,-5,6
CCn1c(/N=C/c2ccccc2O)nc2ccccc21,-4,-5,7,12,6,-3
c1ccc2c(CCNc3ncnc4nc[nH]c34)cccc2c1,10,7,-20,-24,33*,54*
CCO[C@@H]1OC(C(=O)NCc2ccccc2)=C[C@H](c2ccc3c(c2)OCO3)[C@H]1CCCO,-9,-10,-8,-10,17,10
CC(=O)OCCn1c(C)[n+](CCOC(C)=O)c2cc(Cl)c(Cl)cc21,-2,-10,-4,-11,16,4
CCOc1cc(-c2noc(N)c2C#N)cc(OCC)c1OCC,-4,-5,8,-3,-1,-19
COc1ccc(Nc2nnc(-c3ccc(O)cc3)c3ccccc23)cc1,-14,-6,-24,-3,2,59*
COCCN1Cc2cccc(C(=O)Nc3ccc(S(=O)(=O)N4CCOCC4)cc3)c2C1=O,4,-3,5,6,-1,4
CCOc1ccc(-c2nnc(-c3ccncc3)o2)cc1,-7,-3,3,42*,-14,0
COc1cccc(NC(=O)Cn2c(CCC(=O)O)ccc2-c2cccs2)c1,5,1,13,19*,-12,-2
O=C(Nc1nccs1)c1sc2ccccc2c1Cl,1,1,8,0,-4,-13
Cc1c(Cl)cccc1NC(=S)N(CCCN1CCOCC1)Cc1ccco1,-14,-6,-25,-15,9,48*
COc1ccc(C(=O)Oc2cc3c4c(c2)C(C)=CC(C)(C)N4C(=O)C3=O)cc1OC,12,-6,7,-7,7,-9
CCn1c(SCC(=O)c2cc(C)n(CC3CCCO3)c2C)nc2ccccc21 (configuration not stated),-6,-4,-5,-5,9,-23
COCCNC(=O)c1cc(-c2ccccc2)nn1Cc1cc(C)no1,0,-4,8,7,-10,-11
CN(C)CCCN1c2ccccc2CCc2ccccc21,-2,-6,-25,-19,80*,87*
CCOC(=O)c1ccc(N2C(=O)C(O)=C(C(C)=O)C2c2ccc([N+](=O)[O-])cc2)cc1 (configuration not stated),4,-2,15,19*,-5,-23
CCCc1nc2sc3c(c2c(=O)[nH]1)CCCC3,-2,-6,9,18*,-3,-6
CC(O)CSc1nc2c(c(=O)n(C)c(=O)n2C)n1CCCc1ccccc1 (configuration not stated),0,0,24*,-7,-5,-29
CC(C)NC(=O)c1ccc2c(=O)n(C3CCCC3)c(=S)[nH]c2c1,-2,-4,9,1,-1,-7
CN1CCN(C(=O)c2ccccc2N(Cc2ccccc2)S(=O)(=O)c2ccccc2)CC1,-6,28*,-7,-3,-5,3
O=C(C=Cc1ccco1)c1cc(Cl)ccc1O,8,-2,0,2,-3,-1
SMILES,M5 ag,M1 ag,CHRM1 PAM,CHRM5 PAM,M5 antag,CHRM1 antagonist
Cc1cc(C)c2sc(NNC(=O)c3ccc(S(=O)(=O)N4CCc5ccccc5C4)cc3)nc2c1,4,1,2,0,4,0
Nc1cc(S(=O)(=O)Nc2ccccc2Cl)ccc1N1CCCC1,-2,-4,4,-7,9,-6
CC[N+](CC)(CC#Cc1ccccc1)CC#Cc1ccccc1,-22,-7,-20,-31,31*,42*
CCNC(=S)Nn1cnc2ccccc21,1,-2,2,1,-1,5
CC1=Nc2cc(C(=O)NCC3CCCO3)ccc2Sc2ccc(Br)cc21 (configuration not stated),0,-3,-3,-6,11,-1
c1ccc(CC2CCN(C3=Nc4cccc5cccc3c45)CC2)cc1,-13,-1,-19,-28,17,72*
CCc1cccc(OCC(=O)Nc2ccc(C)c(S(=O)(=O)N3CCCCCC3)c2)c1,3,0,-11,-22,21,46*
Cc1ccc(Cn2c(CN(C)Cc3ccccc3)nc3c2c(=O)n(C)c(=O)n3C)cc1,11,16*,1,-1,1,7
C[N+]1(CCCOC(=O)C2(c3ccccc3)CCCC2)CCOCC1,-6,-9,-23,-19,87*,100*
CC(C)(C)Cc1c(-c2ccc(Br)cc2)nc2ccc(Cl)cn12,-1,3,-18,-8,-3,26*
NC(c1csc(Nc2cc(Oc3ccccc3)ncn2)n1)C1CCCCC1 (configuration not stated),2,6,4,3,2,-2
CCn1c(CCn2ccnc2C)n[nH]c1=S,-6,28*,-16,-18,23,30
O=C(N/N=C/c1cccc2ccccc12)c1cccnc1,0,-2,10,3,0,-13
O=C(NC1CCN(C(=O)N2CCOCC2)CC1)c1ccccc1,-4,-3,5,5,-2,-3
Cc1c(C=C(C#N)c2ccc([N+](=O)[O-])cc2)c(=O)n(-c2ccccc2)n1C,-3,-7,-21,-10,8,30*
Cc1ccc(N2C(=O)CSC2c2c(F)cccc2Cl)cc1 (configuration not stated),-7,-8,-26,-17,68*,99*
C=CCn1c(=O)c(C(=O)Nc2ccccc2O)c(O)c2ccccc21,-10,-1,3,-4,-2,-5
O=C(c1ccco1)N1CCN(C(=O)c2cc3c(s2)-c2ccccc2OC3)CC1,0,-2,-6,-9,2,-7
O=Cc1cn(CCOc2ccccc2F)c2ccccc12,5,0,1,-9,9,-5
